Assay results reported in ChEMBL document CHEMBL1123619, “Isothiourea derivatives of 6-phenyl-2,3,5,6-tetrahydroimidazo[2,1-b]thiazole with broad-spectrum anthelmintic activity” (J Med Chem, 1987).
Activity calls are given as the source filed them. The rule behind the calls is not given here.

Experiments:
[1] = system: Mus musculus; assay: Nematocidal activity against Nematospiroides dubius induced necropsy in mouse, after oral administration of 50 mg/kg of the compound; type: functional
In short: (§1)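 Seven-week-old female LACA mice infected orally with 100 N. dubius L3 larvae; single gavage dose given at day 10 of infection, groups of four mice; necropsy 4 days later; percent activity from worm burdens of treated versus untreated groups.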

[2] = system: Mus musculus; assay: Nematocidal activity against Nematospiroides dubius induced necropsy in mouse, after oral administration of 100 mg/kg of the compound; type: functional; in short: as §1
[3] = system: Ovis aries; assay: Anthelmintic activity against adult liver fluke (Fasciola hepatica) in 2 sheep, after peroral administration of 30 mg/kg was determined.; type: functional; conditions: route oral
In short: (§2)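 Sheep dosed with a single oral dose. Fecal fluke egg output monitored after treatment. Animals necropsied only if the fecal egg count fell. Postmortem Fasciola hepatica burdens compared with untreated control sheep (mean of 10 controls). Single animals per test unless otherwise indicated, with group size given in parentheses. I denotes no effect on fecal fluke egg output.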

[4] = system: Heligmosomoides polygyrus; assay: Nematocidal activity against Nematospiroides dubius induced necropsy in mouse, oral administration 200 mg/kg; type: functional; in short: as §1
[5] = system: Fasciola hepatica; assay: Anthelmintic activity against adult liver fluke (Fasciola hepatica) in sheep following 30 mg/kg p.o.; type: functional; conditions: route oral; in short: as §2
[6] = system: Ovis aries; assay: Anthelmintic activity against adult liver fluke (Fasciola hepatica) in sheep, after peroral administration of 20 mg/kg was determined; type: functional; conditions: route oral; in short: as §2
[7] = system: Ovis aries; assay: Anthelmintic activity against adult liver fluke (Fasciola hepatica) in sheep, after peroral administration of 15 mg/kg was determined; type: functional; conditions: route oral; in short: as §2
[8] = system: Mus musculus; assay: Nematocidal activity against Nematospiroides dubius induced necropsy in mouse, after oral administration of 100 mg/kg; type: functional; in short: as §1
[9] = system: Ovis aries; assay: Anthelmintic activity against adult liver fluke (Fasciola hepatica) in sheep, after peroral administration of 30 mg/kg; I means no effect on sheep fecal fluke egg output; type: functional, organism-based; design: dose 30 mg/kg; conditions: at 30 mg/kg; in short: as §2
[10] = system: Ovis aries; assay: Anthelmintic activity against adult liver fluke (Fasciola hepatica) in sheep, after peroral administration of 30 mg/kg was determined; I means no effect on sheep fecal fluke egg output; type: functional, organism-based; design: dose 30 mg/kg; conditions: at 30 mg/kg; in short: as §2
[11] = system: Ovis aries; assay: Anthelmintic activity against adult liver fluke (Fasciola hepatica) in 3 sheep, after peroral administration of 30 mg/kg was determined. Value in parentheses indicate number of animals used; type: functional; conditions: route oral; in short: as §2
[12] = system: Ovis aries; assay: Toxic activity expressed as the percentage against liver fluke in the sheep at 15 mg/kg peroral administration of dose; type: ADME, organism-based; design: dose 15 mg/kg, route oral; conditions: in vivo, po
In short: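 Fasciola hepatica in sheep, controlled test; animals necropsied only when fecal egg count fell; postmortem fluke burdens compared with untreated control sheep (10 controls).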

[13] = system: Mus musculus; assay: Nematocidal against Nematospiroides dubius in mouse was determined at 5 mg/kg peroral dose of compound; type: functional; conditions: route oral; in short: as §1
[14] = system: Ovis aries; assay: Toxic activity expressed as the percentage against liver fluke in the sheep at 30 mg/kg peroral administration of dose; lethal; type: ADME, organism-based; design: dose 30 mg/kg, route oral; conditions: in vivo, po
[15] = system: Mus musculus; assay: Nematocidal against Nematospiroides dubius in mouse was determined at 0.5 mg/kg peroral dose of compound; type: functional; conditions: route oral; in short: as §1
[16] = system: Mus musculus; assay: Nematocidal against Nematospiroides dubius in mouse was determined at 1 mg/kg peroral dose of compound; type: functional; conditions: route oral; in short: as §1
[17] = system: Mus musculus; assay: Nematocidal against Nematospiroides dubius in mouse was determined at 50 mg/kg peroral dose of compound; all animals died at this dose; type: functional, organism-based; design: dose 50 mg/kg; in short: as §1
[18] = system: Ovis aries; assay: Anthelmintic activity against adult liver fluke (Fasciola hepatica) in sheep, after peroral administration of 30 mg/kg was determined. Value in parentheses indicate number of animals used; type: functional; conditions: route oral; in short: as §2
[19] = system: Ovis aries; assay: Anthelmintic activity against adult liver fluke (Fasciola hepatica) in 2 sheep, after peroral administration of 30 mg/kg was determined. Value in parentheses indicate number of animals used; type: functional; conditions: route oral; in short: as §2
[20] = system: Ovis aries; assay: Anthelmintic activity against adult liver fluke (Fasciola hepatica) in sheep, after peroral administration of 20 mg/kg was determined; I means no effect on sheep fecal fluke egg output; type: functional, organism-based; design: dose 20 mg/kg; conditions: at 20 mg/kg; in short: as §2
[21] = system: Ovis aries; assay: Anthelmintic activity against adult liver fluke (Fasciola hepatica) in sheep, after peroral administration of 20 mg/kg; I means no effect on sheep fecal fluke egg output; type: functional, organism-based; design: dose 20 mg/kg; conditions: at 20 mg/kg; in short: as §2
[22] = system: Ovis aries; assay: Anthelmintic activity against adult fecal fluke egg output in sheep, after peroral administration of 30 mg/kg; I means no effect on sheep fecal fluke egg output; type: functional, organism-based; design: dose 30 mg/kg; conditions: at 30 mg/kg; in short: as §2
[23] = system: Mus musculus; assay: Nematocidal activity against Nematospiroides dubius induced necropsy in mouse, after oral administration of 25 mg/kg of the compound; type: functional; in short: as §1
[24] = system: Ovis aries; assay: Anthelmintic activity against adult liver fluke (Fasciola hepatica) in sheep, after peroral administration of 7.5 mg/kg was determined; type: functional; conditions: route oral; in short: as §2
[25] = system: Ovis aries; assay: Anthelmintic activity against adult liver fluke (Fasciola hepatica) in sheep, after peroral administration of 10 mg/kg was determined; type: functional; conditions: route oral; in short: as §2
[26] = system: Mus musculus; assay: Nematocidal activity against Nematospiroides dubius induced necropsy in mouse, after oral administration of 12.5 mg/kg of the compound; type: functional
In short: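 Female LACA mice (7 weeks) infected orally with 100 N. dubius L3 larvae; single oral dose as solution in PEG 400 on infection day 10, four mice per group; necropsied 4 days later; percent activity by comparing treated and untreated worm burdens.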

[27] = system: Ovis aries; assay: Anthelmintic activity against adult liver fluke (Fasciola hepatica) in sheep, after peroral administration of 5 mg/kg was determined; type: functional; conditions: route oral; in short: as §2

Row | Compound | Reduction [4] | Activity [5] | Reduction [8] | also measured
1 | CS/C(=N\c1cccc(C2CN3CCSC3=N2)c1)Nc1ccccc1 (stereo not given) | 99% |  |  | Activity [1]: 0%; Activity [2]: 38%; Activity [3]: 94%
2 | CS/C(=N\c1cccc(C2CN3CCSC3=N2)c1)Nc1ccc(C)cc1 (stereo not given) | 0% | 91% |  | 
3 | CS/C(=N\c1cccc(C2CN3CCSC3=N2)c1)Nc1ccc([S+](C)[O-])cc1 (stereo not given) | 97% | 100% | 33% | Activity [6]: 66%; Activity [7]: 14%
4 | COc1ccc(N/C(=N/c2cccc(C3CN4CCSC4=N3)c2)SC)cc1 (stereo not given) | 0% |  |  | Activity [9]: inactive
5 | CS/C(=N\c1cccc(C2CN3CCSC3=N2)c1)Nc1ccc(F)cc1 (stereo not given) | 100% | 60% | 0% | 
6 | CS/C(=N\c1cccc(C2CN3CCSC3=N2)c1)NC1CCCCC1 (stereo not given) | 15% |  |  | Activity [9]: inactive
7 | CC(C)S/C(=N\c1cccc(C2CN3CCSC3=N2)c1)Nc1ccccc1 (stereo not given) | 0% |  |  | Activity [10]: inactive
8 | CS/C(=N\c1ccccc1)N(C)c1cccc(C2CN3CCSC3=N2)c1 (stereo not given) | 0% |  |  | Activity [10]: inactive
9 | CS/C(=N\c1cccc(C2CN3CCSC3=N2)c1)Nc1ccc(Br)cc1 (stereo not given) | 73% | 94% | 0% | Activity [6]: 100%
10 | CS/C(=N\c1cccc(C2CN3CCSC3=N2)c1)Nc1cccc([N+](=O)[O-])c1 (stereo not given) | 95% | 91% | 95% | Activity [7]: 100%
11 | CS/C(=N\c1cccc(C2CN3CCSC3=N2)c1)Nc1ccc(Cl)c(Cl)c1 (stereo not given) | 0% | 63% | 0% | 
12 | CS/C(=N\c1cccc(C2CN3CCSC3=N2)c1)Nc1cccc(C#N)c1 (stereo not given) | 100% |  | 54% | Activity [6]: 100%; Activity [7]: 63%; Activity [11]: 100%
13 | CCCCCCN/C(=N/c1cccc(C2CN3CCSC3=N2)c1)SC (stereo not given) | 52% |  |  | Activity [9]: inactive
14 | Nc1cccc(C2CN3CCSC3=N2)c1 (stereo not given) |  |  |  | Activity [12]: 0%; Reduction [13]: 100%; Activity [14]: lethal; Reduction [15]: 43%; Reduction [16]: 99%; Reduction [17]: all animals died at this dose
15 | CS/C(=N\c1cccc(C2CN3CCSC3=N2)c1)Nc1ccc([N+](=O)[O-])cc1 (stereo not given) | 100% |  | 100% | Reduction [1]: 95%; Activity [6]: 85%; Activity [18]: 94%
16 | CS/C(=N\c1cccc(C2CN3CCSC3=N2)c1)Nc1ccccc1Cl (stereo not given) | 23% |  |  | Activity [9]: inactive
17 | CS/C(=N\c1cccc(C2CN3CCSC3=N2)c1)Nc1ccc(C(F)(F)F)cc1 (stereo not given) | 74% | 100% |  | Activity [7]: 100%

Row | Compound | Reduction [4] | Activity [5] | Reduction [8] | also measured
18 | CS/C(=N\c1cccc(C2CN3CCSC3=N2)c1)Nc1ccc(SC)cc1 (stereo not given) | 95% |  | 30% | Activity [6]: 80%; Activity [7]: 71%; Activity [19]: 100%
19 | CS/C(=N\c1cccc(C2CN3CCSC3=N2)c1)Nc1ccc(C(C)=O)cc1 (stereo not given) | 100% | 100% | 93% | Activity [7]: 100%
20 | CS/C(=N\c1cccc(C2CN3CCSC3=N2)c1)Nc1cccc(F)c1 (stereo not given) | 100% | 66% | 100% | Reduction [1]: 64%
21 | CS/C(=N\c1cccc(C2CN3CCSC3=N2)c1)Nc1ccccc1C#N (stereo not given) | 0% |  |  | Activity [10]: inactive
22 | c1ccc(C2CN3CCSC3=N2)cc1 (stereo not given) [TETRAMISOLE] |  |  |  | Reduction [13]: 57%; Reduction [16]: 43%
23 | CS/C(=N\c1cccc(C2CN3CCSC3=N2)c1)Nc1ccc(S(C)(=O)=O)cc1 (stereo not given) | 100% |  | 94% | Reduction [1]: 41%; Activity [6]: 89%; Activity [7]: 74%; Activity [3]: 100%
24 | CCOC(=O)c1ccc(N/C(=N/c2cccc(C3CN4CCSC4=N3)c2)SC)cc1 (stereo not given) | 74% | 97% |  | Activity [20]: inactive
25 | CCS/C(=N\c1cccc(C2CN3CCSC3=N2)c1)Nc1ccccc1 (stereo not given) | 92% | 97% |  | Activity [21]: inactive
26 | CCCS/C(=N\c1cccc(C2CN3CCSC3=N2)c1)Nc1ccccc1 (stereo not given) | 64% |  |  | Activity [22]: inactive
27 | CCCCCCCCS/C(=N\c1cccc(C2CN3CCSC3=N2)c1)Nc1ccccc1 (stereo not given) | 0% |  |  | Activity [10]: inactive
28 | CS/C(=N\c1cccc(C2CN3CCSC3=N2)c1)Nc1cccc(Cl)c1 (stereo not given) | 99% | 91% | 87% | Activity [21]: inactive
29 | CS/C(=N\c1cccc(C2CN3CCSC3=N2)c1)Nc1ccc(Cl)cc1 (stereo not given) | 88% | 100% | 0% | 
30 | CS/C(=N\c1cccc([C@H]2CN3CCSC3=N2)c1)Nc1ccc(C#N)cc1 | 100% |  | 100% | Reduction [23]: 99.9%; Activity [24]: 91%; Reduction [1]: 100%; Activity [25]: 100%; Reduction [26]: 66%; Activity [27]: 85%
31 | CCCCS/C(=N\c1cccc(C2CN3CCSC3=N2)c1)Nc1ccccc1 (stereo not given) | 0% |  |  | Activity [10]: inactive
32 | CS/C(=N\c1cccc(C2CN3CCSC3=N2)c1)Nc1ccc(C)c(C)c1 (stereo not given) | 0% | 85% |  | 
33 | CS/C(=N\c1cccc(C2CN3CCSC3=N2)c1)Nc1cccc(Br)c1 (stereo not given) | 79% | 100% | 56% | Activity [6]: 100%; Activity [7]: 77%
34 | c1ccc(CS/C(=N\c2cccc(C3CN4CCSC4=N3)c2)Nc2ccccc2)cc1 (stereo not given) | 0% |  |  | Activity [10]: inactive
